Published values from different studies.
Effect on: enzyme activity
Action: inhibitor
PDGFRA V561D: Platelet-derived growth factor receptor alpha (PDGFRA, Homo sapiens, UniProt P16234, V561D)
PDGFRA: Platelet-derived growth factor receptor alpha (PDGFRA, Homo sapiens, UniProt P16234)

Compound | target | assay | setting | inhibition [%]
COc1cc2ncnc(Nc3ccc(Oc4ccccc4)c(C)c3C)c2cc1OC | PDGFRA V561D | – | 1 µM | 7
CS(=O)(=O)Nc1cccc(-c2csc(NC(=O)CSc3nc4nccnc4c(=O)n3CCc3ccccc3)n2)c1 | PDGFRA | – | 10 µM | 5
COc1cc(-c2cc(-c3ccc(N4CCNCC4)cc3)cnc2N)cc(OC)c1OC | Platelet-derived growth factor receptor alpha (PDGFRA, Homo sapiens, UniProt P16234, T674I) | – | 0.1 µM | 2
COc1cc2ncnc(Nc3ccc(Oc4ccccc4)cc3C)c2cc1OC | PDGFRA V561D | – | 1 µM | 20
CNCc1ccc(-c2cc(-c3nc(-c4ccc(S(=O)(=O)C(C)C)cc4)cnc3N)on2)cc1 | PDGFRA | – | 2 µM | 9
CNC(=O)c1cc(Oc2ccc(NC(=O)Nc3ccc(Cl)c(C(F)(F)F)c3)cc2)ccn1 | PDGFRA | – | 0.3 µM | 35
CC/C(=N\NC(=O)NCc1cccc(O)c1)c1ccc(O)c(C)c1O | Platelet-derived growth factor receptor alpha (PDGFRA, Homo sapiens, UniProt P16234, D842V) | – | 0.1 µM | 1.1
CNC(=O)c1cc2c(Oc3ccc(NC(=O)C4(C(=O)Nc5ccc(F)cc5)CC4)cc3)ccnc2cc1OC | PDGFRA | radiometric | 1 µM | 71
COc1cc2nccc(Oc3ccc(NC(=O)c4c5n(n(-c6ccc(F)cc6)c4=O)CCCC5)cc3)c2cc1OC | PDGFRA | – | 0.1 µM | 30
